Assay [1] has as its target T1, C-C chemokine receptor type 1 (Homo sapiens) (UniProt P32246).
T1 sequence (whole entry): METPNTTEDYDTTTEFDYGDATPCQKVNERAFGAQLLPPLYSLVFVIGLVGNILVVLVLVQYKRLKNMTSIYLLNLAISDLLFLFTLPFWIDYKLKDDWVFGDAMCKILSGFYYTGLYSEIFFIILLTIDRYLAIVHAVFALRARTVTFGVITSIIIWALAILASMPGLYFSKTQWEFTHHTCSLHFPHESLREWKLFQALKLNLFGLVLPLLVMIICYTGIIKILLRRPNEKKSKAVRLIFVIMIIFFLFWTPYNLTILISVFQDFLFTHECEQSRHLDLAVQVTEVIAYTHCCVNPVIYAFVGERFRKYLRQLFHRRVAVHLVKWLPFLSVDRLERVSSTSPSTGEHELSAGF
Kind of assay: Inverse agonist activity at human TEV protease site linked CCR1 expressed in human U20S cell membranes co-expressing Gal4-VP16 transcription factor assessed as decrease in basal activity at 100 uM after 90 mins in presence of 1 uM GDP by [35S]GTPgammaS binding assay relative to control. The assay is classed as functional. In a few lines:
(§1)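 Basal [35S]GTPγS binding on human CCR1 U2OS membranes (10 μg) with saponin, in Tris/MgCl2/NaCl/EDTA/0.05% BSA, pH 7.4, without chemokine. Compound was tested at 100 μM with GDP at 1, 10 or 20 μM. Preincubation was 30 min at 25 °C, then 90 min after adding 0.3 nM [35S]GTPγS. Filtration and scintillation read-out; decrease versus basal.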

In assay [2] the target is T1, C-C chemokine receptor type 1 (Homo sapiens). The experiment in a line: Inverse agonist activity at human TEV protease site linked CCR1 expressed in human U20S cell membranes co-expressing Gal4-VP16 transcription factor assessed as decrease in basal activity at 100 uM after 90 mins in presence of 10 uM GDP by [35S]GTPgammaS binding assay relative to control. Format: functional. In a few lines: as §1

Assay [3] shares this target. Kind of assay: Inverse agonist activity at human TEV protease site linked CCR1 expressed in human U20S cell membranes co-expressing Gal4-VP16 transcription factor assessed as decrease in basal activity at 100 uM after 90 mins in presence of 20 uM GDP by [35S]GTPgammaS binding assay relative to control. Format: functional. In a few lines:
as §1
On the technique in general: GTPγS is a poorly hydrolysed GTP analogue; its binding reports G protein activation.

Assay [4] addresses T2, C-C chemokine receptor type 1 (Homo sapiens, UniProt P32246).
T2 sequence (P32246 whole entry): T1 sequence (whole entry)
The experiment in a line: biochemical.

Assay [5] deals with T3, C-C chemokine receptor type 2 (Homo sapiens, UniProt P41597). The experiment in a line: Displacement of [3H]-CCR2-RA-[R] from human TEV protease site linked CCR2b expressed in human U20S cell membranes co-expressing Gal4-VP16 transcription factor after 120 mins by scintillation spectrometry.
In assay [6] the target is T1, C-C chemokine receptor type 1 (Homo sapiens). Kind of assay: Inverse agonist activity at human TEV protease site linked CCR1 expressed in human U20S cell membranes co-expressing Gal4-VP16 transcription factor assessed as decrease in basal activity after 90 mins in presence of 1 uM GDP by [35S]GTPgammaS binding assay relative to control. The assay is classed as functional. In a few lines:
as §1

For assay [7], the target named is T2, C-C chemokine receptor type 1. Kind of assay: Antagonist activity at human TEV protease site linked CCR1 expressed in human U20S cell membranes co-expressing Gal4-VP16 transcription factor assessed as reduction in CCL3-induced G-protein activation preincubated for 30 mins in presence of CCL3 followed by incubation of 90 mins by [35S]GTPgammaS binding assay. The assay is classed as functional. In a few lines:
(§2)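 Stably transfected U2OS membranes (10 μg; human CCR1 or CCR2b) in 50 mM Tris-HCl pH 7.4 with 5 mM MgCl2, 100 mM NaCl, 1 mM EDTA, 0.05% BSA, 10 μM GDP and 10 μg saponin. Preincubated with graded compound plus 8 nM CCL3 (CCR1) or 20 nM CCL2 (CCR2), then 0.3 nM [35S]GTPγS for 90 min at 25 °C.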

Another assay is filed under the species Homo sapiens. The experiment in a line: Selectivity ratio of IC50 for human TEV protease site linked CCR1 expressed in human U20S cell membranes co-expressing Gal4-VP16 transcription factor to IC50 for human TEV protease site linked CCR2b expressed in human U20S cell membranes co-expressing Gal4-VP16 transcription factor. Format: cell-based.
Assay [8] deals with T3, C-C chemokine receptor type 2. Kind of assay: Antagonist activity at human TEV protease site linked CCR2b expressed in human U20S cell membranes co-expressing Gal4-VP16 transcription factor assessed as reduction in CCL2-induced G-protein activation preincubated for 30 mins in presence of CCL2 followed by incubation of 90 mins by [35S]GTPgammaS binding assay. Format: functional. In a few lines:
as §2

Active and inactive are the calls of the source. The calls are words filed in the database; no cut-off is given here.

T3 sequence (P41597 whole entry, the tested form may be a part): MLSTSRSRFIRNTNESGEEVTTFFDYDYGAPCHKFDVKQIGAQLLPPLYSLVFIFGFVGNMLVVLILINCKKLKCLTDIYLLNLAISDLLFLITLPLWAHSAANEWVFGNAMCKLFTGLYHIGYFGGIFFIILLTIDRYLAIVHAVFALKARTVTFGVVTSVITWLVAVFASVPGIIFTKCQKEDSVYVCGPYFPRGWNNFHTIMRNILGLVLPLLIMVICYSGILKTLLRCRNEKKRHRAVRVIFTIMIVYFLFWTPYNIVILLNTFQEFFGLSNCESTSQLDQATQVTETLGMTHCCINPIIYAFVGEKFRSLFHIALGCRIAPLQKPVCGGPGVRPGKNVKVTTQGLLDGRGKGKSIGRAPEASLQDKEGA

For orientation: inhibition means the relative decrease from the control value, in per cent. Regarding `CC(=O)C1=C(O)C(=O)N(c2ccc(Cl)c(C)c2)C1C1CCCCC1` (configuration not stated), the inhibition stood at 22% in assay [1], 26% in assay [2] and 25% in assay [3]. Further, the Ki is 31 nM in [4], 9 nM in [5] (read-out: Ki) and 8.13 nM in assay [5] (read-out: pKi (converted)). For the same compound, the result in assay [6] was Active. Besides, the IC50 is 1940 nM in [7] (read-out: IC50), 1860 nM in assay [7] (read-out: pIC50 (converted)), 40 nM in assay [8] (read-out: IC50) and 33.9 nM in assay [8] (read-out: pIC50 (converted)). Besides, in the assay listed under Homo sapiens, the Ratio IC50 is 48.

These data come from ChEMBL document CHEMBL4371011, “Pyrrolone Derivatives as Intracellular Allosteric Modulators for Chemokine Receptors: Selective and Dual-Targeting Inhibitors of CC Chemokine Receptors 1 and 2” (J Med Chem, 2018).
